# Tests used:
# [1] = Cytotoxicity against mouse peritoneal macrophages assessed as growth inhibition after 48 hrs by MTT assay; format: cell-based, Peritoneal macrophage; settings: read-out: LD50
# Method in brief: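 Murine peritoneal macrophages plated at 5 × 10^4 cells/well in DMEM with 5 mM L-glutamine, 10% FBS and antibiotics, then incubated overnight at 5% CO2. Compounds added at varied concentrations in duplicate wells, 48 h further incubation. Viability read by MTT reduction as % of untreated controls. LD50 taken by non-linear regression of % viability vs log concentration.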
# [2] = Hemolytic activity in human RBC after 45 mins by spectrophotometric method; format: ADME, cell-based, Erythrocyte; settings: red blood cells (erythrocytes)
# Method in brief: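 Human RBCs from 50% Alsever's solution were spun at 800g for 10 min and washed three times in saline. Compounds (5-5000 µM) were incubated with a 2% final RBC suspension at 37°C for 45 min. Released haemoglobin was read at 550 nm, with water as the 100% lysis control and saline as the negative control. Result given as the concentration lysing half the RBCs.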
# [3] = Inhibition of acetate buffer-initiated beta-hematin polymerization measured after 48 hrs
# Method in brief: (§1)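 Hemin chloride (4 mM in DMSO) was dispensed into plates with compound in DMSO (50-5 µM), in triplicate. Water or DMSO served as controls. Reaction was started with 0.2 M acetate buffer, pH 4.4, and run at 37 °C for 48 h. The pellet was centrifuged, washed twice with DMSO, dissolved in 0.2 N NaOH, diluted 1:2 in 0.1 N NaOH and read at 405 nm as % inhibition.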
# [4] = Inhibition of acetate buffer-initiated beta-hematin polymerization at 50 uM measured after 48 hrs relative to control; method in brief: as §1
# [5] = system: Plasmodium berghei; assay: Antimalarial activity against Plasmodium berghei ANKA infected in Balb/c mouse assessed as parasitemia at 20 mg/kg, ip qd administered for 4 days starting from 2 hrs post infection by Giemsa staining based microscopic method (reference value: 65.2 +/- 2.58%); format: functional
# [6] = system: Plasmodium berghei; assay: Antimalarial activity against Plasmodium berghei ANKA infected in Balb/c mouse assessed as mouse survival time at 20 mg/kg, ip qd administered for 4 days starting from 2 hrs post infection (reference value: 6.8 +/- 0.7day); format: functional
# Method in brief: (§2)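 Male Balb-C mice (18-22 g, n=6 per group) infected i.v. via caudal vein with 10^6 P. berghei-infected RBC. Treatment started 2 h post-infection, once daily i.p. for 4 days. Compounds dissolved in DMSO (0.1 M stock), diluted with 2% Saline-Tween 20. Saline-treated controls. Survival time recorded relative to saline group. Parasitemia by Giemsa-stained smears at day 4. Mean±SD.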
# [7] = system: Plasmodium berghei; assay: Antimalarial activity against Plasmodium berghei ANKA infected in Balb/c mouse assessed as parasitemia at 25 mg/kg, ip qd administered for 4 days starting from 2 hrs post infection by Giemsa staining based microscopic method (reference value: 65.2 +/- 2.58%); format: functional
# [8] = system: Plasmodium berghei; assay: Antimalarial activity against Plasmodium berghei ANKA infected in Balb/c mouse assessed as mouse survival time at 25 mg/kg, ip qd administered for 4 days starting from 2 hrs post infection (reference value: 6.8 +/- 0.7day); format: functional; method in brief: as §2
SMILES,CC50 at 48 h [1] [µM],HC50 at 0.75 h [2] [mM],IC50 [3] [nM],inhibition [4] [%],Activity [5] [%],Time [6] [days],Activity [7] [%],Time [8] [days]
Clc1ccc2c(Nc3ccc(CN4CCOCC4)cc3)ccnc2c1,36.2,0.591,> 50000,5.17,–,–,–,–
CCN(CC)Cc1ccc(Nc2ccnc3cc(Cl)ccc23)cc1,42.4,2.92,1780,98.2,3.8,24.9,–,–
CCN(CC)CCCC(C)Nc1ccnc2cc(Cl)ccc12 (stereo unspecified) [CHLOROQUINE],–,> 1.5,1480,98.6,–,–,0.6,29.4
CC(C)(C)NCc1ccc(Nc2ccnc3cc(Cl)ccc23)cc1.Cl,47.1,1.49,1660,98.6,4,25.8,–,–

# From ChEMBL document CHEMBL4145443, “Synthesis, β-hematin inhibition studies and antimalarial evaluation of new dehydroxy isoquine derivatives against Plasmodium berghei: A promising antimalarial agent” (Eur J Med Chem, 2018)
